APJ ag: agonists of human apelin receptor APJ, primary screen, CHO-K1 cells, PathHunter beta-arrestin, luminescence; 0% DMSO wells, 100% apelin; activation, % at 20 µM; hit rate 0.11% among 330,000;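 active = activation more than six SD over the plate average, tested at 20 µM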;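 note: 0% = DMSO alone and 100% = apelin-13 at 10 nM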
Target sequence (P35414 whole entry, looked up): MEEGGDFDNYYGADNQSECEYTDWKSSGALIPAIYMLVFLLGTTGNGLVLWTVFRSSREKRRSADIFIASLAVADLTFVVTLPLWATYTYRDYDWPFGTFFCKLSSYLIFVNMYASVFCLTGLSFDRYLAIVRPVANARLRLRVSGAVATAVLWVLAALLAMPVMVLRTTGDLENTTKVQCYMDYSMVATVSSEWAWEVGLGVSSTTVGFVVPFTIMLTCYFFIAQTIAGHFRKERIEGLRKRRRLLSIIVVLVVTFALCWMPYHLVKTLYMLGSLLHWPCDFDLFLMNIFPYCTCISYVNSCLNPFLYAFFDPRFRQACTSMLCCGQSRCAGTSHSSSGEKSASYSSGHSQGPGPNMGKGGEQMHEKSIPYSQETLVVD
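Assay system: CHO-K1 APJ beta-arrestin complementation cell line / Compound: single test compound dose, 20 µM final, 1% DMSO / Times: overnight seeding, 90 min compound at 25 °C, 1 h detection / Technique: beta-gal luminescence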
APJ antagonist: antagonists of human apelin receptor APJ, primary screen, CHO-K1 cells, beta-arrestin complementation, luminescence | hit rate 0.32% among 330,000 | inhibition, % at 20 µM | P35414;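 active = inhibition above about 40% at 20 µM, limit read from the data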;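 note: cells challenged with 10 nM apelin-13 agonist together with compound; plate controls were apelin-13 plus DMSO wells for no effect and DMSO wells lacking apelin-13 for full effect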
CXCR6 inh: CXCR6 receptor inhibitors, primary screen, cell-based, beta-arrestin, luminescence, CHO-K1 PathHunter, 1536-well | C-X-C chemokine receptor type 6 (Homo sapiens), O00574 | inhibition, % at 20 µM | hit rate 0.36% among 360,000 | AID 602244, 2012; in the data active = inhibition above about 34%, passing the limit was not always enough;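 note: antagonist mode with CXCL16 agonist at 10 nM final; 0% = 10 nM CXCL16 with DMSO and 100% = unstimulated wells without agonist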
CCR6 antagonist: CCR6 receptor antagonists, primary screen, cell-based, CHO-K1, luminescence, beta-arrestin, uHTS; CHO-K1 CCR6 PathHunter beta-arrestin, CCL20-stimulated; inhibition, % at 20 µM; hit rate 0.49% among 340,000; AID 493098, 2011;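 active = compounds whose inhibition of the agonist-driven luminescence signal at 20 µM reaches about 50%, limit read from the data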;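 note: cells stimulated with CCL20 at 14 nM final; plate controls were DMSO with CCL20 for no effect and DMSO without agonist for full effect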
EBI2 antag: EBI2 receptor antagonists, beta-arrestin recruitment, primary screen, cell-based, luminescence, 7a,25-OHC stimulation, uHTS. 7a,25-OHC stimulated. inhibition, % at 5 µM. hit rate 0.81% among 360,000. AID 651636, 2012; in the data active = inhibition above about 38%;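 note: enzyme fragment complementation signal reports receptor beta-arrestin coupling in cells; 0% = agonist plus DMSO wells and 100% = wells without agonist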
APJ antag confirm: APJ antagonists blocking beta-arrestin recruitment, confirmation, cell-based, luminescence, single concentration, uHTS hits; shares compounds with APJ antagonist; antagonist mode; inhibition, % at 20 µM; hit rate 66% among 950; AID 2766, 2010; in the data active = inhibition above about 50%
* hit, by the source's call; / = no result shown. In the library only some 1.5% were active in any assay of this set; here they are far more common.

SMILES	APJ ag	APJ antagonist	CXCR6 inh	CCR6 antagonist	EBI2 antag	APJ antag confirm
COc1cc(/C=C(\C#N)C(=O)c2ccc(O)c(O)c2)cc(I)c1O	-6	42*	33	57*	10	60*
NC(=O)c1sc2nc3c(c(-c4ccc(Cl)cc4)c2c1N)CCCC3	-9	52*	4	14	25	18
CCC(=O)Nc1ccccc1C(=O)N1CCOCC1	-4	5	-4	0	-9	/
COc1ccc(NC(=O)CS(=O)(=O)c2ccc(C)cc2)c(OC)c1	-3	110*	7	2	-12	17
O=C1/C(=C\c2ccc(O)c(O)c2)SC(=S)N1Cc1ccccc1	-8	56*	52*	71*	15	100*
O=C(Nc1cccc([N+](=O)[O-])c1)Nc1ccc2c(c1)OCCO2	-4	42*	-2	20	5	6
COc1ccc(C(=O)Nc2ccc(Cl)c(S(=O)(=O)Nc3ccccc3OC)c2)cc1	0	41*	0	21	2	23
O=C(CNc1cccc(Cl)c1)c1ccc(Br)cc1	-12	69*	37	62*	-2	90*
O=[N+]([O-])c1ccc(S(=O)(=O)c2ccccc2)nc1	6	43*	52*	71*	-13	51*
CCOc1c(C(N)=O)c(-c2ccccc2)c2c(=O)[nH]c3ccccc3n12	-8	60*	35	16	20	60*
CCOc1cc(Cl)c(NC(C)=O)cc1OCC	0	-16	-5	11	-13	/
ON1C(c2ccc(Cl)cc2Cl)N(O)[C@H]2CCCC[C@H]21 (stereo partly specified)	-9	55*	8	80*	-5	85*
CCOC(=O)C1=C2NC(=O)c3ccccc3N2C(=O)C1	-2	53*	16	69*	10	134*
Clc1ccc(NCc2nnc3n2CCCCC3)cc1	0	58*	-6	5	26	38
Cc1ccc(C2=NN3C(C(=O)c4ccccc4)Oc4ccccc4C3C2)cc1 (stereo unspecified)	3	46*	20	13	18	46
COc1ccc(C(CNC(=O)CCC(=O)c2ccc(C)s2)N2CCOCC2)cc1 (stereo unspecified)	-6	13	1	-2	7	/
CN(C)CCCNC(=O)c1ccc(-c2nc(-c3ccc(Cl)cc3)cs2)cc1	0	52*	14	82*	22	94*
Cc1ccc(C(=O)N2CCC3(CC2)Oc2ccc(Cl)cc2C(=O)C32CC(c3cccnc3)=NO2)s1 (stereo unspecified)	-3	11	6	4	0	/
CCOC(=O)C1=C(C)NC(=O)NC1c1c(C)nn(-c2ccccc2)c1Cl (stereo unspecified)	1	44*	1	3	-7	14
COc1ccc(C(=O)OCC(=O)NCCN2C(=O)CSC2=O)cc1	-3	5	0	3	-2	/
COc1ccc(CCn2c(=N)c(C(=O)NC3CCCC3)cc3c(=O)n4cccc(C)c4nc32)cc1	1	46*	1	0	-3	-2
O=C(COc1ncnc2ccccc12)NC1CCCCC1	0	0	1	13	1	/
CN(C)CCCNC(=O)c1ccccn1	-2	-3	11	13	-10	/
Cc1ccc(C(=O)CNc2ccccc2C)cc1	-15	76*	58*	86*	0	120*
CCCCOc1ccc(C(=O)N/C(=C/C=C/c2ccccc2)C(=O)NCCO)cc1	-2	43*	-4	9	1	-14
SMILES	APJ ag	APJ antagonist	CXCR6 inh	CCR6 antagonist	EBI2 antag	APJ antag confirm
Cc1ccc(C)c(NC(=S)/C(=C(\[O-])c2ccc(OC(F)F)cc2)[n+]2ccccc2)c1	-5	3	8	12	-10	/
CCCOc1cccc(C2C(C(=O)c3cc4ccccc4o3)=C(O)C(=O)N2c2cc(C)on2)c1 (stereo unspecified)	-4	47*	-2	5	-2	35
COc1ccc(C=C2C(=O)c3ccccc3C2=O)cc1O	-8	45*	32	43	4	59*
CCn1nc(NC(=O)C(C)C)c2cc3ccc(C)cc3nc21	0	-8	-7	3	1	/
CC(Sc1n[nH]c(N)n1)C(=O)Nc1cccc2ccccc12 (stereo unspecified)	-3	10	-10	6	4	/
Cc1c(C(=O)N2CCOCC2)c(S(=O)(=O)Nc2ccc(C(C)C)cc2)c(C)n1C	4	3	8	2	-4	/
O=C(NCc1ccccc1)C(c1cc2ccccc2o1)n1c(=O)c(-c2ccccc2)nc2ccccc21 (stereo unspecified)	/	/	/	/	-7	/
Oc1ccc2ccccc2c1N=Nc1ccccn1	-13	75*	41*	63*	29	97*
CCc1nc2ccc(C(=O)NCCN3CCOCC3)cn2c1N(C=O)Cc1ccc(OC)cc1	/	/	-4	/	-4	/
COc1cc(/C=C2/SC(=S)N(Cc3ccccc3)C2=O)ccc1O	-10	47*	36	59*	24	103*
OCCN1C[C@H](O)[C@@H](O)[C@H](O)[C@H]1CO	-12	43*	/	/	/	65*
CCN(C(=O)COC(=O)C1CCC(C(C)(C)C)CC1)c1c(N)n(Cc2ccccc2)c(=O)[nH]c1=O (stereo unspecified)	/	/	20	12	-3	/
CC(=O)N1CCN(C(=O)c2ccc(Oc3ccccc3)cc2)CC1	-3	5	4	-7	2	/
COC(=O)c1cc(C(=O)Nc2nc3ccccc3[nH]2)cc([N+](=O)[O-])c1	-1	-2	1	5	19	/
COc1ccc(CN2C(=O)C(C)Nc3ncnc(N4CCN(c5ccccc5)CC4)c32)cc1 (stereo unspecified)	-12	68*	68*	80*	33	115*
COc1cc(/C=C2\C(=O)ON=C2c2ccccc2)cc(Cl)c1O	-5	46*	17	50	-9	66*
NC1=NC[C@H](c2ccccc2)N1CCCCC1CCCCC1	4	-20	-9	10	-1	/
Cc1nn(CC(=O)NCCCc2ccccc2)c(=O)c2cc3occc3n12	-1	41*	4	8	12	-2
Cc1cc(C)cc(C(O)c2ncc(-c3ccccc3F)[nH]2)c1 (stereo unspecified)	/	/	4	/	-14	/
CN1/C(=C\C=C2/SC(=S)N(CC(=O)O)C2=O)C(C)(C)c2ccccc21	-11	51*	45*	59*	0	93*
CCOc1cc(-c2ccccc2)nc2c1CN(S(=O)(=O)c1ccc(C)cc1)C(c1cccc(Cl)c1)C2 (stereo unspecified)	/	/	/	/	8	/
Cc1noc(C)c1-c1nc(CS(=O)(=O)c2ccc(F)cc2)no1	-8	3	8	10	-3	/

High-throughput results: PubChem BioAssay, Sanford-Burnham Center for Chemical Genomics
